MrgX1 agonist – agonists of human MrgX1 receptor, primary screen, HEK293 cells, Fluo-4 calcium flux; AID 588627, 2011; Fluo-4 calcium fluorescence, agonist mode; active compounds read high; B-score at 10 µM; 0.44% of 310,000 active;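 active means calcium response B-score plate-corrected fluorescence ratio at least 3 library SD, with starting fluorescence B-score inside 5 SD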
Target sequence (Q96LB2 whole entry, looked up): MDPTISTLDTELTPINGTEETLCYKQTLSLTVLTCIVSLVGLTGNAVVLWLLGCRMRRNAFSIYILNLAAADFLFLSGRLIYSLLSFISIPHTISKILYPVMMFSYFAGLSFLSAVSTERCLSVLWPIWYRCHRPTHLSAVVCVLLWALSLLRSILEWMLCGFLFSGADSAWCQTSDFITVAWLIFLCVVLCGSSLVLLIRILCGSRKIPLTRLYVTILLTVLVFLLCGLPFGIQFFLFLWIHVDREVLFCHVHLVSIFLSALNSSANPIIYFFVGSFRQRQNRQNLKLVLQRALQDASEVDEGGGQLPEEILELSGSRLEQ
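Test system: HEK293 cells stably expressing human MrgX1 receptor; Input: fifteen thousand cells per well; Dosing: compound delivered in addition one of three; Schedule: overnight seeding, then 1 h dark dye loading; Technique: Fluo-4 NW calcium fluorescence; Measure: B-scored fluorescence response ratio; Controls: positive and negative controls per plate.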
MrgX1 antagonist – antagonists of human MrgX1 receptor, primary screen, HEK293 cells, Fluo-4 calcium flux; Mas-related G-protein coupled receptor member X1 (Homo sapiens), Q96LB2; BAM8-22 antagonism; active compounds read low; B-score at 10 µM; 1.3% of 310,000 active;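 active means calcium-response B-score plate-corrected more than 3 library SD below zero, starting fluorescence within 5 deviations, no agonist response on first addition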;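 further: peak minus trough fluorescence over baseline after final BAM8-22 challenge near maximal dose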
RGS4 act – RGS4 potentiators or activators, primary screen, cell-based, HEK293 M3R inducible RGS4, calcium flux. carbachol calcium flux Fluo4; active compounds read low. B-score at 10 µM. 0.92% of 310,000 active. AID 463111, 2010;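 active means B-score of the integrated calcium signal more than 4 SD below the library mean, with starting fluorescence not abnormally high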;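 further: negative B-score means reduced calcium response which marks RGS4 activation or potentiation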
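test system = HEK293 cells with stable M3R and inducible RGS4 | schedule = recording 10 s baseline at 1 Hz, 100 s post-agonist | technique = Fluo4-AM (2 µM) calcium-flux fluorescence, kinetic read | measure = Agonist-evoked peak-minus-minimum fluorescence over baseline, integrated ratio, B score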
MrgX1 allo act – positive allosteric modulators of MrgX1, primary screen, HEK293 cells, Fluo-4 calcium flux. Mas-related G-protein coupled receptor member X1 (Homo sapiens), Q96LB2. FDSS; active compounds read high. B-score at 10 µM. 0.63% of 310,000 active;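 active means plate-corrected calcium response at least 3 library SD above typical, normal starting fluorescence, not activating the receptor alone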;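 further: compound read alongside a low EC10 to EC30 dose of BAM8-22 agonist; peak minus trough fluorescence over baseline measured at the second addition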
RGS4 inh – RGS4 inhibitors, primary screen, cell-based, HEK293 M3R inducible RGS4, calcium flux. B-score at 10 µM. Fluo-4 calcium flux; active compounds read high; triggered by carbachol at its EC20. AID 463165, 2010. 0.45% of 310,000 active. Regulator of G-protein signaling 4 (Homo sapiens), P49798;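 active means B-score, a plate-corrected calcium signal, over three deviations above library mean, with baseline fluorescence within five deviations of library mean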;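 further: RGS4 expression induced by doxycycline in cells with stable M3 receptor; B-score is computed from the integrated fluorescence ratio over baseline after carbachol; higher B-score means a larger calcium signal and so more RGS4 inhibition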
Target sequence (P49798 whole entry, looked up): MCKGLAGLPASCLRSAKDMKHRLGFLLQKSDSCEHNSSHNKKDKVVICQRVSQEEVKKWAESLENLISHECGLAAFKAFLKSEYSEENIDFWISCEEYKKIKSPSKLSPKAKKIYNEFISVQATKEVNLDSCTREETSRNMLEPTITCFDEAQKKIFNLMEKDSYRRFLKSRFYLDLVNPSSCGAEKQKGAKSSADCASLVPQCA
MrgX1 ant reconf – MrgX1 receptor antagonists, duplicate retest, confirmation, HEK293 cells, Fluo-4 calcium flux | 19% of 2,300 active | remaining BAM8-22 calcium response % of control (active compounds read low), % at 10 µM | BAM8-22 calcium flux; active compounds read low | shares compounds with MrgX1 antagonist;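 active means remaining agonist calcium response no higher than 100% minus 3 SD of agonist-only control wells, with starting fluorescence near control levels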;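 further: agonist BAM8-22 given at a near maximal EC90 to ECmax level; peak minus minimum fluorescence divided by baseline after agonist addition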
HEK293 Ca flux – nonspecific calcium signal in parental HEK293, confirmation, counter-screen for MrgX1 antagonist project, parental HEK293 cells, Fluo-4 calcium flux. shares compounds with MrgX1 antagonist. Fluo-4 calcium fluorescence, FDSS. fluorescence ratio F(max-min)/F0 at 10 µM. 2% of 4,000 active. AID 624111, 2012;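 active means duplicate-averaged calcium fluorescence ratio at least three times the standard deviation of buffer wells, a nonspecific response in parental cells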
HEK293 Ca counter – calcium response in parental HEK293 cells, primary screen, counter-screen for MrgX1 allosteric activator project, cell-based, Fluo-4 calcium flux, duplicate. shares compounds with MrgX1 antagonist. fluorescence ratio F(max-min)/F0 at 10 µM. 0.4% of 4,000 active. AID 624114, 2012. Fluo-4 fluorescence ratio; active compounds read high;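 active means calcium fluorescence ratio, averaged over duplicates, at least 3 SD of the buffer-well ratio, meaning a nonspecific response in receptor-free cells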;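 further: untransfected parental HEK293 lacking MrgX1 used as counterscreen for MrgX1 allosteric activators; fluorescence change taken during the second addition on a kinetic imager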
HEK293 Ca cntr2 – calcium response in parental HEK293 cells, primary screen, counter-screen for MrgX1 agonist project, cell-based, Fluo-4 calcium flux, duplicate, agonist mode; Fluo-4 calcium fluorescence (FDSS); active compounds read high; 8.7% of 4,000 active; shares compounds with MrgX1 antagonist; AID 624115, 2012; fluorescence ratio F(max-min)/F0 at 10 µM;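 active means calcium fluorescence ratio at least three times the spread of buffer wells, meaning a non-specific response in parental cells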
An asterisk follows results filed as active; i = inactive; . = not tested or not shown. Shown are actives, neighbours in structure and some others; about 3.5% of the full set was active somewhere.

SMILES	MrgX1 agonist	MrgX1 antagonist	RGS4 act	MrgX1 allo act	RGS4 inh	MrgX1 ant reconf	HEK293 Ca flux	HEK293 Ca counter	HEK293 Ca cntr2
Cc1ccc(Cn2ccsc2=NC(=O)COC(=O)c2ccc(O)cc2O)cc1	i	-7.74*	i	i	i	i	i	i	i
CCCCCc1ccc(OCCC[n+]2ccccc2)c(CCCCC)c1	i	i	i	i	i	.	.	.	.
COc1c2c(nc3ccccc13)OC(C(C)(O)CO)C2 (stereo not given)	i	-6.89*	i	i	i	i	i	i	i
CC(C)(C)C(=O)/C=c1\[nH]c(=O)/c(=C\c2ccc(F)cc2)s1	i	i	i	i	i	.	.	.	.
O=C1N/C(=N/S(=O)(=O)c2ccccc2)S/C1=C/c1cccnc1	i	i	i	i	i	.	.	.	.
COc1cccc(C=O)c1OC(=O)N1CCOCC1	i	i	i	i	i	.	.	.	.
Cc1ccc(C2C3=C(CCCC3=O)N=C3c4ccccc4C(=O)C32)cc1 (stereo not given)	i	-16.2*	i	i	i	i	i	i	i
Cc1nn(C)c(C(=O)N/N=C/c2ccc(-c3ccccc3)cc2)c1Cl	i	-10.2*	i	i	i	i	i	i	i
Cc1ccc(S(=O)(=O)NC(C)(C)CSc2ncccn2)cc1	i	-9.9*	i	i	i	i	i	i	i
COc1cc(OC)c(C2C(C#N)=C(C)NC(C)=C2C#N)c(C(=O)O)c1	i	i	i	i	i	.	.	.	.
CCOC(=O)N1CCC(=NNc2ccnc3cc(Cl)ccc23)CC1	i	i	i	i	i	.	.	.	.
O=C(CSc1nnc2ccc(-c3ccccn3)nn12)NCCc1ccccc1	i	-12.7*	i	i	i	84.4%*	i	i	i
Cc1ccccc1OCCCN1CCCC1	i	-7.22*	i	i	i	i	i	i	i
CC(=O)Nc1cccc(C(=O)OC(C)C(=O)NC(=O)NC2CCCCC2)c1 (stereo not given)	i	-9.93*	i	i	i	i	i	i	i
CCOC(=O)CC/C(=N\NC(N)=O)c1ccc(OC)c(Cl)c1	i	i	i	i	i	.	.	.	.
CCOc1ccc(N2C(=O)CC(Sc3n[nH]c(-c4ccccc4)n3)C2=O)cc1 (stereo not given)	i	-5.02*	i	i	i	i	i	i	i
O=C(COc1ccccc1)Nc1cccc(-c2nc3cc4ccccc4cc3[nH]2)c1	i	-5.08*	i	i	i	77.8%*	i	i	i
CSc1cccc(CN2CCN(Cc3ccccc3)C(CCO)C2)c1 (stereo not given)	i	-5.16*	i	i	i	82.9%*	i	i	i
O=C(CCNc1ccc(Cc2ccncc2)cc1)c1cccc([N+](=O)[O-])c1	i	i	i	i	i	.	.	.	.
Cc1nc2ccccc2c(=O)n1NC(=O)c1ccc(Cl)c(Cl)c1	i	i	i	i	i	.	.	.	.
COCCCNC(=S)N1CCN(c2nc(C)nc3sc4c(c23)CCCC4)CC1	i	-6.57*	i	i	i	i	i	i	i
Cc1ccc(N=Cc2sc(O)c3ccccc23)c(C)c1	i	i	i	i	i	.	.	.	.
Cc1nnc(NC(=O)CCn2c(=O)oc3ccccc32)s1	i	i	i	i	i	.	.	.	.
COc1ccc(C(=O)NCC(=O)OCC(=O)Nc2sccc2C#N)cc1OC	i	-4.63*	i	i	i	i	i	i	i
Cc1ccc2c(Cl)c(C(=O)NCC3CCCO3)sc2c1 (stereo not given)	i	-4.56*	i	i	i	i	i	i	i
SMILES	MrgX1 agonist	MrgX1 antagonist	RGS4 act	MrgX1 allo act	RGS4 inh	MrgX1 ant reconf	HEK293 Ca flux	HEK293 Ca counter	HEK293 Ca cntr2
CCOC(=O)N1CCN(c2c(Nc3ccc4c(c3)OCCO4)c(=O)c2=O)CC1	i	-6.78*	i	i	i	i	i	i	i
Cc1ccc2nc(-c3ccc(NC(=O)CSc4ccccc4)cc3)[nH]c2c1	i	-5.26*	i	i	i	i	i	i	i
CCN(CC)c1ccc(C(=O)O)cc1	i	-5.71*	i	i	i	i	i	i	i
Cc1ccc(C)c2nc3sc(C(=O)N4CCCc5ccccc54)c(N)c3cc12	i	-5.44*	-7*	i	i	i	i	i	51.1*
O=C1N=C(c2ccccc2)C(c2ccccc2)N1 (stereo not given)	i	-7.29*	i	i	i	i	i	i	i
CCN(CC)CCSc1nc(O)c(-c2ccccc2)c(=O)n1-c1ccccc1	i	i	i	i	i	.	.	.	.
O=C(NCc1ccco1)/C(=C\C=C\c1ccccc1)NC(=O)c1ccccc1Br	i	i	i	i	i	.	.	.	.
COc1cccc(C(=O)c2c[nH]c(C(=O)NCc3cccs3)c2)c1	i	-7.82*	i	i	i	i	i	i	i
Cc1nc2cc(-c3cccs3)[nH]n2c(=O)c1C	i	-5.2*	i	i	i	i	i	i	i
CC(C)NS(=O)(=O)c1ccc(CCC(=O)Nc2ccc3c(c2)OCO3)cc1	i	i	i	i	i	.	.	.	.

Source: PubChem
